Biological target: EcCATI (type I chloramphenicol acetyltransferase) (Escherichia coli, UniProt P62577)
Test: Direct ESI-MS
Format: binding
Settings: for Cooperativity factor α: second ligand of the same type binding to EcCATI:1Ligand; for Cooperativity factor β: third ligand of the same type binding to EcCATI:2Ligands
In short: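 Recombinant E. coli type I CAT (Rosetta2 BL21 DE3; heat step, anion-exchange, gel filtration) desalted into 200 mM ammonium acetate pH ~7.0 and mixed with ligand freshly prepared in the same buffer. Trimer at ~10 μM final, with the protein:ligand ratio varied by ligand. Nano-ESI on a Q-TWIMS-TOF under native-preserving settings. Bound/free abundance ratios were fitted to a stepwise three-site model giving intrinsic Kd, α and β. Values are mean ± SD.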

EcCATI (type I chloramphenicol acetyltransferase), sequence (P62577 whole entry, looked up): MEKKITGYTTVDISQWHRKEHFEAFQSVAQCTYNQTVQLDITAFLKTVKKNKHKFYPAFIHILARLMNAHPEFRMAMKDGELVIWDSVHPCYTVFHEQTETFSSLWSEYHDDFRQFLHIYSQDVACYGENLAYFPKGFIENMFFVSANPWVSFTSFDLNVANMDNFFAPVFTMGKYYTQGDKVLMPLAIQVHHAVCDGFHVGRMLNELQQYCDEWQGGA

O=C(N[C@H](CO)[C@H](O)c1ccc([N+](=O)[O-])cc1)C(Cl)Cl [Chl, chloramphenicol]
Cooperativity factor α: 0.5 | Cooperativity factor β: 0.2

CCSCCNC(=O)CCNC(=O)[C@H](O)C(C)(C)COP(=O)(O)OP(=O)(O)OC[C@H]1O[C@@H](n2cnc3c(N)ncnc32)[C@H](O)[C@@H]1OP(=O)(O)O [S-Et-CoA, S-ethyl-CoA]
Cooperativity factor α: 0.8 | Cooperativity factor β: 0.5

Reference: article PMC12306972 (Analytical and bioanalytical chemistry, 2023)
